Laboratory results: ChEMBL document CHEMBL1135803, “Design, synthesis, and preliminary pharmacological evaluation of N-acyl-3-aminoglutarimides as broad-spectrum chemokine inhibitors in vitro and anti-inflammatory agents in vivo” (2002)
Calls of active or inactive are those of the source. The calls are words filed in the database; no cut-off is given here. Peptide text beside a SMILES is read from it.

Legend:
[1] = test system: THP-1; assay: Effective dose against monocyte chemoattractant protein-1(MCP-1) induced leukocyte migration of THP-1 cells; assay type: functional; details: Homo sapiens, read-out: ED50 (the source's name)
Procedure, shortened: (§1)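 Trans-well microtiter migration of human myelomonocytic THP-1 cells toward 25 ng/mL MCP-1 in Gey's balanced salt solution with 1 mg/mL endotoxin-free BSA, no fetal calf serum, 2 h at 37 °C. Compound is in both compartments, DMSO 1% final, tested up to 100 μM. Migrated cells are counted by MTT as % of vehicle-only migration. ED50 is the concentration giving 50% reduction; triplicate determinations.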

[2] = test system: THP-1; assay: Effective dose against monocyte chemoattractant protein-1(MCP-1) induced leukocyte migration of THP-1 cells at 100 uM conc.; Inactive; assay type: functional, cell-based; details: Homo sapiens; procedure, shortened: as §1

| SMILES | EC50 [1] [µM] | NA [2] |
| --- | --- | --- |
| CC(C)[C@H](NC(=O)CN)C(=O)N[C@@H](CCC(N)=O)C(=O)O (H-Gly-Val-Gln-OH) | – | inactive |
| CC[C@H](C)[C@H](NC(=O)[C@@H](N)CCC(=O)O)C(=O)N[C@@H](CS)C(=O)N[C@@H](C)C(=O)N[C@@H](CC(=O)O)C(=O)N1CCC[C@H]1C(=O)N[C@@H](CCCCN)C(=O)N[C@@H](CCC(N)=O)C(=O)N[C@@H](CCCCN)C(=O)N[C@@H](Cc1c[nH]c2ccccc12)C(=O)N[C@H](C(=O)N[C@@H](CCC(N)=O)C(=O)O)C(C)C (H-EICADPKQKWVQ-OH) | 8 | – |
| CC(C)[C@H](NC(=O)[C@@H](N)Cc1c[nH]c2ccccc12)C(=O)NCC(=O)O (H-Trp-Val-Gly-OH) | – | inactive |
| NC(=O)CC[C@H](NC(=O)c1ccccc1)C(=O)NCc1ccccc1 | > 100 | – |
| CC(C)[C@H](NC(=O)[C@H](Cc1c[nH]c2ccccc12)NC(=O)[C@H](CCCCN)NC(=O)[C@H](CCC(N)=O)NC(=O)[C@H](CCCCN)NC(=O)[C@@H]1CCCN1C(=O)[C@H](CC(=O)O)NC(=O)[C@H](C)NC(=O)[C@@H](N)CS)C(=O)N[C@@H](CCC(N)=O)C(=O)O (H-CADPKQKWVQ-OH) | 8 | – |
| C=CCCCCCCCCC(=O)N[C@@H](CCC(N)=O)C(N)=O | 15 | – |
| CC(C)[C@H](NC(=O)[C@@H](N)Cc1c[nH]c2ccccc12)C(=O)N[C@@H](CCCN=C(N)N)C(=O)O (H-Trp-Val-Arg-OH) | – | inactive |
| NCCCC[C@H](NC(=O)[C@H](CCC(N)=O)NC(=O)[C@@H](N)CCCCN)C(=O)O | 12 | – |
| CC(C)[C@H](N)C(=O)N[C@@H](Cc1c[nH]c2ccccc12)C(=O)N[C@@H](CCC(N)=O)C(=O)O (H-Val-Trp-Gln-OH) | – | inactive |
| C=CCCCCCCCCC(=O)N[C@H]1CCC(=O)N(C)C1=O | 0.033 | – |
| O=C1CC[C@H](NC(=O)c2ccccc2)C(=O)N1 | > 100 | – |
| O=C(O)CCCCCCCCC(=O)N[C@H]1CCC(=O)NC1=O | 0.066 | – |
| CC(C)[C@H](NC(=O)[C@H](CCC(N)=O)NC(=O)[C@@H](N)Cc1c[nH]c2ccccc12)C(=O)O (H-Trp-Gln-Val-OH) | – | inactive |
| CC(C)(C)OC(=O)N[C@@H](CCC(N)=O)C(N)=O | 45 | – |
| CC(C)[C@H](NC(=O)[C@@H](N)Cc1ccc(O)cc1)C(=O)N[C@@H](CCC(N)=O)C(=O)O (H-Tyr-Val-Gln-OH) | 25 | – |
| NC(=O)CC[C@H](NC(=O)c1ccccc1)C(=O)O | > 100 | – |
| CC(C)[C@H](NC(=O)[C@H](Cc1c[nH]c2ccccc12)NC(=O)[C@H](CCCCN)NC(=O)[C@H](CCC(N)=O)NC(=O)[C@@H](N)CCCCN)C(=O)N[C@@H](CCC(N)=O)C(=O)O (H-KQKWVQ-OH) | 6 | – |

Second part, led by results:

| EC50 [1] [µM] | SMILES | NA [2] |
| --- | --- | --- |
| 0.1 | C=CCCCCCCCCC(=O)N[C@H]1CCCNC1=O | – |
| 0.01 | CCCCCCCCCCC(=O)N[C@H]1CCC(=O)NC1=O | – |
| > 100 | CC(C)[C@H](N)C(=O)N[C@H](C(=O)N[C@@H](CCC(N)=O)C(=O)O)C(C)C (H-Val-Val-Gln-OH) | – |
| 0.01 | CCCCCCCCC(=O)N[C@H]1CCC(=O)NC1=O | – |
| 40 | C=CCCCCCCCCC(=O)N[C@@H](CCC(N)=O)C(=O)NCc1ccccc1 | – |
| > 100 | CC(C)[C@H](NC(=O)[C@@H](N)Cc1c[nH]c2ccccc12)C(=O)N[C@@H](CC(N)=O)C(=O)O (H-Trp-Val-Asn-OH) | – |
| > 100 | NC(=O)CC[C@H](NC(=O)c1ccccc1)C(N)=O | – |
| 0.033 | CCCCC(=O)N[C@H]1CCC(=O)NC1=O | – |
| > 100 | CC(C)(C)OC(=O)N[C@@H](CCC(N)=O)C(=O)NCc1ccccc1 | – |
| 0.02 | CCCCCCC(=O)N[C@H]1CCC(=O)NC1=O | – |
| 50 | CC[C@H](C)[C@H](NC(=O)[C@@H](N)CCC(=O)O)C(=O)N[C@@H](CS)C(=O)N[C@@H](C)C(=O)N[C@@H](CC(=O)O)C(=O)N1CCC[C@H]1C(=O)O (H-EICADP-OH) | – |
| 0.66 | CCCC(CCC)C(=O)N[C@H]1CCC(=O)NC1=O | – |
